# Shown are actives, neighbours in structure and some others; about 2.4% of the full set was active somewhere.
# miR-122 sensor: miR-122 inhibition in Huh7 cells; Huh7 miR-122 Renilla luciferase sensor, 48 h; neutral wells = 0, positive control = 100; activation (reporter increase), % at 12.5 µM; 340,000 tested, 0.3% active; AID 602342;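 active = mean replicate activation score at least 90 and every replicate individually at or above 90; inconclusive = only one of the two criteria met; inactive = neither criterion met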;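 also: higher luciferase means less miR-122 activity so hits act as miR-122 inhibitors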
# GSIS activator: GLuc luminescence reporter in INS-1E cells, primary screen for activators of glucose-dependent secretion of insulin; AID 743287; INS-1E GLuc reporter insulin secretion, 2-3 h; 370,000 tested, 0.61% active; activation, % at 16.6 µM;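 active = lowest replicate activation of at least 40%, so every replicate reaches that level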;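 also: 0% = median of neutral control wells and 100% = median of IBMX positive control wells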
# dFosB activator: enhances mouse delta FosB homodimer DNA binding; AID 493131; P13346; activation, % at 25 µM; 340,000 tested, 0.99% active; purified delta FosB, TAMRA-CDK5 oligo fluorescence polarization; percent of positive-control signal above neutral wells;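 active = mean activation above about 17%, with every replicate also reaching it, limit read from the data, passing the limit was not always enough; inconclusive = only one of the two conditions met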
# Rtt109 HAT inh: C. albicans Rtt109 histone acetyltransferase inhibition; Q5AAJ8; purified Rtt109/Vps75, ThioGlo CoA-SH fluorescence, 4 h; inhibition, % at 34.9 µM; 330,000 tested, 0.16% active; AID 540336;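 active = inhibition of at least 50% in every replicate; inconclusive = best replicate reaches 50% inhibition but some replicates fall short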
# Target sequence (Q5AAJ8 whole entry, looked up): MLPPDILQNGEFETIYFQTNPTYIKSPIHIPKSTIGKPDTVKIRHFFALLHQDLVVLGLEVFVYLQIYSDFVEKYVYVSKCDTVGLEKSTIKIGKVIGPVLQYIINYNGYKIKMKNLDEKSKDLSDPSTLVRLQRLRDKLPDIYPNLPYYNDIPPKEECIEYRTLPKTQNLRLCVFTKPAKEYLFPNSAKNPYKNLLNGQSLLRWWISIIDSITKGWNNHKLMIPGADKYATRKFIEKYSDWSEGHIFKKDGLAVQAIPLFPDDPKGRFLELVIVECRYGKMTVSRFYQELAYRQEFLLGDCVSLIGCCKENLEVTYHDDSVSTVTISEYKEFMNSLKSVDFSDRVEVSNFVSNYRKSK
# Cneo AK release: Cryptococcus neoformans lysis via adenylate kinase release; lysis activity, % at 15 µM; AID 651654; C. neoformans lysis, adenylate kinase release luminescence, 4 h; normalised: neutral wells 0, clomiphene wells 100; 360,000 tested, 0.2% active;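 active = mean lysis activity across replicates of at least 80%, whatever share of replicates individually reach that level; inactive = mean lysis activity below 80%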
#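 Signal: Adenylate kinase release luminescence | Assay system: Log-phase Cryptococcus neoformans yeast cells | Input: Cells at 5 × 10^6 per mL | Buffer or medium: Fresh YPD growth medium | Compound: Single dose | Schedule: Static 4 h at 37 °C with compound, 1 h detection | Controls: Clomiphene | Read-out: Luminescence rise reflecting yeast cell lysis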
# HIV Env fusion: inhibitors of HIV Env-mediated cell fusion | 360,000 tested, 1.1% active | AID 651610 | HeLa-JRFL Env/CEM21 cell fusion, luciferase | inhibition, % at 12.3 µM;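 active = mean replicate inhibition score of at least 50 and every replicate individually at or above 50; inconclusive = only one of the two criteria met; inactive = mean below 50 and not all replicates reaching 50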;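 also: 0% = plate neutral controls and 100% = maraviroc near 300 nM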
# * hit, by the source's call; ? = inconclusive; / = no result shown; ! = a repeat was not active; [ ] = dose if it differs, or a comment.
SMILES,miR-122 sensor,GSIS activator,dFosB activator,Rtt109 HAT inh,Cneo AK release,HIV Env fusion
C[C@H](O)C#Cc1ccc2c(c1)O[C@@H](CN(C)C(=O)C1CCC1)[C@H](C)CN([C@@H](C)CO)S2(=O)=O,12[16.7 µM],8,/,/,-2,12[16.7 µM]
Cc1ccc(-n2nc3c(N4CCC(C(=O)NCc5ccccc5C)CC4)nnc(C)c3c2C)cc1,-4,/,28*,5,1,/
COc1ccc(NC(=O)N[C@@H]2C=C[C@H](CC(=O)NC3CCC3)O[C@H]2CO)cc1,/,13,/,/,-3,-5[16.7 µM]
CCOC(=O)C1=C(CSc2nc3ccccc3s2)NC(=O)NC1c1cc(C)ccc1C (stereo not given),0,/,-12,-5,2,/
O=C(O)c1cc(-c2cccnc2)nc2ccc(Br)cc12,4,1,-11,5,3,22
COc1ccc(/C=C2\SC(=O)N(CC(=O)NCCC(C)C)C2=O)cc1OC,-3,-7,14,1,5,12
O=C1NC(c2cccc3ccccc23)Nc2ccccc21 (stereo not given),150*,35,-11,14,/,-414
CN1CCN(CCCNc2nc3ccccc3c3nc(-c4ccccc4)nn23)CC1,-3,-5,-28,3,/,-10
Cc1cc(Nc2ccc(Cl)cc2)nc(NCc2ccccc2)n1,5,300*,38*,-3,/,71*
COc1ccc(CC(=O)Nc2cccc(-c3ccc4nnc(C)n4n3)c2)cc1,-4,12,73*,4,/,11
COc1cccc(-n2c([S-])c(C(=O)Nc3ccc(S(=O)(=O)N4CCOCC4)cc3)[n+]3cc(C(N)=O)ccc23)c1,17,45*,4,-1,3,-3
CC(=O)NC[C@H]1[C@@H](c2ccc(C3=CCCC3)cc2)[C@@H](CO)N1C(=O)NC(C)C,21[16.7 µM],2,/,/,120*,/
C[C@@H]1CN([C@H](C)CO)C(=O)c2cc(NS(=O)(=O)c3ccc(F)cc3)ccc2O[C@H]1CN(C)Cc1ccc(C(F)(F)F)cc1,-1[16.7 µM],-22,/,/,7,72*[16.7 µM]
Cc1ccc(S(=O)(=O)Nc2ccc3c(c2)C(=O)N([C@@H](C)CO)C[C@H](C)[C@H](CN(C)Cc2ccc(C(F)(F)F)cc2)OCCCC[C@H](C)O3)cc1,-5[16.7 µM],2,/,/,2,33[16.7 µM]
CCCNC(=O)N[C@H]1CC[C@@H](CCNS(=O)(=O)c2cccc(F)c2)O[C@@H]1CO,-5[16.7 µM],10,/,/,-1,5[16.7 µM]
COc1cccc(NC(=O)N2CC3(C2)[C@@H](c2ccccc2)[C@@H](CO)N3C(=O)C2CCC2)c1,/,1,/,/,/,/
Cc1cc(C)c2nc(-c3ccccn3)cc(C(=O)NCCc3ccc(S(N)(=O)=O)cc3)c2c1,-7,9,4,8,1,0
O=C(Cc1ccccc1)N1CC2(C1)[C@H](c1ccccc1)[C@H](CO)N2S(=O)(=O)Cc1ccccc1,/,-23,/,/,/,/
CC(C)CC#Cc1ccc2c(c1)O[C@@H](CN(C)C(=O)C1CCC1)[C@@H](C)CN([C@H](C)CO)S2(=O)=O,157*[16.7 µM],-11,/,/,100*,18[16.7 µM]
CC(C)C#Cc1ccc([C@@H]2[C@H]3CN(C(=O)Cc4cccnc4)CC(=O)N3[C@H]2CO)cc1,/,5,/,/,/,/
O=C(N[C@@H]1CC[C@@H](CC(=O)N2CCCCC2)O[C@@H]1CO)c1cccc(F)c1,/,3,/,/,-1,-4[16.7 µM]
CC(C)(C)[C@H]1C=C(C(=O)N2CCCCCCC2)O[C@@H](OCc2ccc(CO)cc2)C1,/,/,/,/,6,35[16.7 µM]
COC(=O)c1[nH]nc(-c2ccccc2)c1-c1ccccc1,/,5,10,54*,/,7
COc1cc(C=c2c3ccccc3n3c2cc(-c2ccccc2)[n+]3C)cc(OC)c1OC,/,24,-6,7,/,20
COCc1cc(N2CCN(C(=O)OC(C)(C)C)C[C@H]2C)ccc1N1CCS(=O)(=O)CC1,/,-22,/,/,/,59*
SMILES,miR-122 sensor,GSIS activator,dFosB activator,Rtt109 HAT inh,Cneo AK release,HIV Env fusion
COc1ccc2c3c(n(C)c2c1)[C@H](CO)N(C(=O)C1CCOCC1)CC31CCN(Cc2cccc(F)c2)CC1,/,-16,/,/,/,55*[16.7 µM]
Cc1cccc(C(C)C)c1NC(=O)c1ccc(CN(c2ccccc2)S(=O)(=O)c2ccccc2)cc1,12,-22,-3,3,-1,60*
O=C1CC(c2cc(Br)ccc2F)c2cc3c(cc2N1)CCC3 (stereo not given),-8,/,41*,5,-2,/
Cc1ccc2nc(C)c3c(c2c1)OC(C(C)(Cl)Br)C3 (stereo not given),0,-9,-10,14,1,34
C[C@H](CO)N1C[C@H](C)[C@H](CN(C)C(=O)Nc2ccc(F)cc2)OCc2ccccc2-c2c(n(C)c3ccccc23)C1=O,31,-11,/,/,1,90*![16.7 µM]
CCOc1ccccc1CNC(=O)Cn1ccc2cc(S(=O)(=O)N3CCCCCC3)ccc21,22,-24,-9,-1,6,27
COCCN(C(=O)COC(=O)C12CC3CC(CC(Cl)(C3)C1)C2)c1c(N)n(Cc2ccccc2)c(=O)[nH]c1=O,-8,-43,-2,5,-2,68*
COc1cc(CO)cc(I)c1O[C@H]1C=C(C(=O)NCCO)C[C@@H](N(C(=O)c2cc3ccccc3oc2=O)C2CCCCCC2)[C@@H]1O,/,/,/,/,-4,9[16.7 µM]
C#CCOCCOCCOCCNc1nc(N2CCN(C(=O)[C@H](CCC(=O)O)n3cc(C(N)CO)nn3)CC2)nc(N2CCN(C(=O)[C@H](Cc3cc4ccccc4[nH]3)n3cc(C(N)[C@H](C)CC)nn3)CC2)n1 (stereo not given in full),-2,/,1,-8,1,/
COc1ccc2c3c([nH]c2c1)[C@H](CO)NCC31CN(S(=O)(=O)c2ccccc2)C1,/,7,/,/,/,/
CC1CC(C)CN(S(=O)(=O)c2ccc(NC(=O)c3ccc(=O)[nH]c3)cc2)C1 (stereo not given),102*,-8,-14,2,-3,/
CCNc1c(NS(=O)(=O)c2ccc(OC)c(Cl)c2)c(=O)oc2ccccc12,-8,-20,2,-1,7,-16
COc1cc(C2N(C)CCC3(OCCO3)C2(C)C)cc(OC)c1OC (stereo not given),0,48*,-2,-3,-3,-30
O=C(COC(=O)c1cn(-c2ccccc2)nc1-c1ccc(F)cc1)Nc1ncc(Cl)cc1Cl,/,-1,?,-3,/,-11
Cc1ccccc1-c1cc(C(=O)Nc2sc(C(=O)OC(C)C)c(C)c2C#N)c2ccccc2n1,-4,/,-3,1,-9,63*
O=S(=O)(c1ccccc1)N1CCC(O)(CSc2ccc(Cl)cc2)CC1,-12,/,-1,6,1,61*
CN1[C@H](C(=O)N2CCc3ccccc3C2)[C@@H](CO)[C@@H]2Cn3c(ccc(-c4cccnc4)c3=O)[C@@H]21,41[16.7 µM],5,/,/,104*,/
N#Cc1sc2nc(C3CC3)cc(-c3ccccc3)c2c1N,-3,49*,4,-49,-6,-21
COc1ccc(S(=O)(=O)Nc2ccc3c(c2)C(=O)N([C@H](C)CO)C[C@@H](C)[C@H](CN(C)C(=O)Nc2ccc(F)cc2)OCCCC[C@@H](C)O3)cc1,-1[16.7 µM],-1,/,/,3,-110[16.7 µM]
CCn1c(SCC(=O)Nc2ccc3c(c2)oc2ccccc23)nnc1-c1ccc(N)cc1,-1,73*,?,-3,-6,42
CCOC(=O)CSc1nc(Cc2ccccc2)nc2ccccc12,/,19,-6,-6,/,56*
CCOC(=O)c1c(NC(=O)CSc2nnnn2C)sc(C)c1-c1ccc(C)cc1,-6,2,-10,13,-3,81*
COc1ccc(/C(C)=N\Nc2nc(-c3ccc(Cl)cc3)cc(C(F)(F)F)n2)cc1OC,/,64,-14,-4,/,6
C[C@H]1CN([C@@H](C)CO)C(=O)c2cc(NS(=O)(=O)c3ccc(F)cc3)ccc2O[C@@H]1CN(C)Cc1ccc(Cl)c(Cl)c1,2[16.7 µM],-22,/,/,0,29[16.7 µM]
